Screening results: PubChem BioAssay, Johns Hopkins Ion Channel Center
Most compounds without a hit are left out; they make up all but 3.5% or so of the library.
RGS4 block = RGS4 inhibitors, primary screen, cell-based, HEK293 M3R inducible RGS4, calcium flux. Regulator of G-protein signaling 4 (Homo sapiens), P49798. Fluo-4 calcium flux; hits give high values; triggered by carbachol at its EC20. B-score at 10 µM. 310,000 compounds, 0.45% hits. AID 463165, 2010;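 active means B-score, a plate-corrected calcium signal, over three deviations above library mean, with baseline fluorescence within five deviations of library mean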;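 further: RGS4 expression induced by doxycycline in cells with stable M3 receptor; B-score is computed from the integrated fluorescence ratio over baseline after carbachol; higher B-score means a larger calcium signal and so more RGS4 inhibition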
Target sequence (P49798 whole entry, looked up): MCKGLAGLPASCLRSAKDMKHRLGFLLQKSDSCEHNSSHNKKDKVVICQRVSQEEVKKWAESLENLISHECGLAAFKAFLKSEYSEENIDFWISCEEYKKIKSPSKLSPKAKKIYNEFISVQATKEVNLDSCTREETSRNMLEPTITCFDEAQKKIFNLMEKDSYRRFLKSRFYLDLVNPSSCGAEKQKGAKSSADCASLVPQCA
MrgX1 allo act = positive allosteric modulators of MrgX1, primary screen, HEK293 cells, Fluo-4 calcium flux. Mas-related G-protein coupled receptor member X1 (Homo sapiens), Q96LB2. FDSS; hits give high values. B-score at 10 µM. 310,000 compounds, 0.63% hits. AID 588675, 2011;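 active means plate-corrected calcium response at least 3 library SD above typical, normal starting fluorescence, not activating the receptor alone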;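 further: compound read alongside a low EC10 to EC30 dose of BAM8-22 agonist; peak minus trough fluorescence over baseline measured at the second addition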
Target sequence (Q96LB2 whole entry, looked up): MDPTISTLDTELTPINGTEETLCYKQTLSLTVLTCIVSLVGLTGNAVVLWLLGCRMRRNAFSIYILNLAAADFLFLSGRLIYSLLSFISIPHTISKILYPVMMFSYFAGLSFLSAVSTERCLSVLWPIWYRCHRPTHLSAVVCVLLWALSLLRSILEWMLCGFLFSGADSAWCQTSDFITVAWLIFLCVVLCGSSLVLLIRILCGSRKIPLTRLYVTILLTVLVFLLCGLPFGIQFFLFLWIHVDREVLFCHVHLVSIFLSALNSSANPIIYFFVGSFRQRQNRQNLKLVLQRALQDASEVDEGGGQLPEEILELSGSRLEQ
MrgX1 ag = agonists of human MrgX1 receptor, primary screen, HEK293 cells, Fluo-4 calcium flux; Mas-related G-protein coupled receptor member X1 (Homo sapiens), Q96LB2; B-score at 10 µM; 310,000 compounds, 0.44% hits; Fluo-4 calcium fluorescence, agonist mode; hits give high values; AID 588627, 2011;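 active means calcium response B-score plate-corrected fluorescence ratio at least 3 library SD, with starting fluorescence B-score inside 5 SD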
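Material: MrgX1-expressing HEK293 cells / Dosing: compound as first of three additions / Incubation: overnight seeding, then 1 h dark dye loading / Signal: Fluo-4 NW calcium fluorescence / Evaluation: B-scored fluorescence response ratio / Benchmarks: positive and negative control wells on each plate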
RGS4 act = RGS4 potentiators or activators, primary screen, cell-based, HEK293 M3R inducible RGS4, calcium flux; B-score at 10 µM; carbachol calcium flux Fluo4; hits give low values; 310,000 compounds, 0.92% hits;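 active means B-score of the integrated calcium signal more than 4 SD below the library mean, with starting fluorescence not abnormally high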;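 further: negative B-score means reduced calcium response which marks RGS4 activation or potentiation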
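Assay system: HEK293 FlpIn-TREx cells, stable M3R, doxycycline-inducible RGS4 / Probe or stimulus: carbachol, ECmax concentration / Times: overnight RGS4 induction, 30 min dye load 37 °C, 20 min compound RT / Signal: kinetic calcium fluorescence imaging with Fluo4-AM dye, 2 µM / Measure: Agonist-evoked peak-minus-minimum fluorescence over baseline, integrated ratio, B score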
MrgX1 antagonist = antagonists of human MrgX1 receptor, primary screen, HEK293 cells, Fluo-4 calcium flux; Mas-related G-protein coupled receptor member X1 (Homo sapiens), Q96LB2; BAM8-22 antagonism; hits give low values; B-score at 10 µM; 310,000 compounds, 1.3% hits;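 active means calcium-response B-score plate-corrected more than 3 library SD below zero, starting fluorescence within 5 deviations, no agonist response on first addition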;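 further: peak minus trough fluorescence over baseline after final BAM8-22 challenge near maximal dose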
RGS4 act valid = reduced carbachol calcium response, RGS4-induced M3R cells, confirmation, RGS4 activator project, cell-based, HEK293 M3R/RGS4 inducible, calcium flux, duplicate; shares compounds with RGS4 act; 1,100 compounds, 89% hits; carbachol calcium flux Fluo4; inhibition, % at 10 µM;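 active means inhibition above 3 SD of the buffer control wells, cut at about 41% in these data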;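 further: signal is the integrated peak-minus-minimum Fluo4 fluorescence over baseline ratio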
M3R Ca counter = counter-screen for RGS4 activators: effect in non-induced cells | shares compounds with RGS4 act | HEK293 M3R non-induced RGS4, Fluo4 calcium flux; after carbachol challenge at its EC90 | inhibition, % at 10 µM | 1,100 compounds, 82% hits;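 active means inhibition exceeding 3 SD of buffer-only control wells, cut at about 26% in these data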;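 further: percent drop in integrated peak-minus-baseline over baseline Fluo4 ratio after carbachol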
Starred values were filed as active, the others as inactive.

How did O=C(NCc1ccccn1)C1C2C=CC(C2)C1C(=O)Nc1ccc(F)cc1 (stereo unspecified) do in these assays?
RGS4 block: inactive; MrgX1 allo act: inactive; MrgX1 ag: inactive; RGS4 act: inactive; MrgX1 antagonist: inactive

How did CCOC(=O)c1nn(-c2cc(C(=O)OC)cc(C(=O)OC)c2)cc1O do in these assays?
RGS4 block: inactive; MrgX1 allo act: inactive; MrgX1 ag: inactive; RGS4 act: inactive; MrgX1 antagonist: inactive

What do the screens show for `Cc1ccc(S(=O)(=O)N2CC(O)C2)cc1`?
RGS4 block: inactive; MrgX1 allo act: inactive; MrgX1 ag: inactive; RGS4 act: inactive; MrgX1 antagonist: inactive

How did Cc1cc(C)nc(/N=C(\N)N(Cc2ccccc2)Cc2ccccc2)n1 do in these assays?
RGS4 block: inactive; MrgX1 allo act: inactive; MrgX1 ag: inactive; RGS4 act: -8.5*; MrgX1 antagonist: inactive; RGS4 act valid: 92*; M3R Ca counter: 95*

Results for Cc1scc(-c2n[nH]c(=S)n2Cc2ccccc2)c1C ?
RGS4 block: inactive; MrgX1 allo act: inactive; MrgX1 ag: inactive; RGS4 act: -7.6*; MrgX1 antagonist: inactive; RGS4 act valid: 74*; M3R Ca counter: 84*

How did O=C(Nc1ccc(Cl)c(Cl)c1)Nc1cc(S(=O)(=O)N2CCOCC2)ccc1N1CCCC1 do in these assays?
RGS4 block: inactive; MrgX1 allo act: inactive; MrgX1 ag: inactive; RGS4 act: -9.2*; MrgX1 antagonist: inactive; RGS4 act valid: 72*; M3R Ca counter: 27*

Results for Cc1ccc(NC(=O)CN(C)C(=O)COC(=O)C2=COCCO2)cc1 ?
RGS4 block: inactive; MrgX1 allo act: inactive; MrgX1 ag: inactive; RGS4 act: inactive; MrgX1 antagonist: inactive

Results for S=C(NCCc1c[nH]c2ccccc12)NC1CCCCC1 ?
RGS4 block: inactive; MrgX1 allo act: inactive; MrgX1 ag: inactive; RGS4 act: inactive; MrgX1 antagonist: inactive

Results for CCc1nc(C)ccc1OCC(=O)N1CCc2c([nH]c3ccccc23)C1c1ccccn1 (stereo unspecified) ?
RGS4 block: inactive; MrgX1 allo act: inactive; MrgX1 ag: inactive; RGS4 act: inactive; MrgX1 antagonist: inactive

What do the screens show for `CCOC(=O)C1=C(CC)Nc2ccccc2N=C1NC(=O)c1oc2ccccc2c1C`?
RGS4 block: inactive; MrgX1 allo act: inactive; MrgX1 ag: inactive; RGS4 act: -12*; MrgX1 antagonist: inactive; RGS4 act valid: 84*; M3R Ca counter: 52*

Results for NC(=S)N/N=C/c1cn(-c2ccccc2)nc1-c1cccnc1 ?
RGS4 block: inactive; MrgX1 allo act: inactive; MrgX1 ag: inactive; RGS4 act: inactive; MrgX1 antagonist: inactive

Results for CS(=O)(=O)N1CCC(C(=O)Nc2ccc(F)c(Cl)c2)CC1 ?
RGS4 block: inactive; MrgX1 allo act: inactive; MrgX1 ag: inactive; RGS4 act: -8.4*; MrgX1 antagonist: inactive; RGS4 act valid: 0; M3R Ca counter: 0

Results for Oc1ccc(Nc2nc(N3CCCC3)c3ccccc3n2)cc1 ?
RGS4 block: inactive; MrgX1 allo act: inactive; MrgX1 ag: inactive; RGS4 act: -8.2*; MrgX1 antagonist: inactive; RGS4 act valid: 91*; M3R Ca counter: 65*

What do the screens show for `Cc1nn2c(=O)c3c4c(sc3nc2n1-c1ccccc1)COC(C)(C)C4`?
RGS4 block: inactive; MrgX1 allo act: inactive; MrgX1 ag: inactive; RGS4 act: inactive; MrgX1 antagonist: inactive

What do the screens show for `CC(C)(C#CCN1CCCCC1)OCCOC(c1ccccc1)c1ccccc1`?
RGS4 block: inactive; MrgX1 allo act: inactive; MrgX1 ag: inactive; RGS4 act: -12*; MrgX1 antagonist: inactive; RGS4 act valid: 93*; M3R Ca counter: 92*

How did Cc1ccc2c(CN3CCC(C)CC3)cc(=O)oc2c1 do in these assays?
RGS4 block: inactive; MrgX1 allo act: inactive; MrgX1 ag: inactive; RGS4 act: inactive; MrgX1 antagonist: inactive

How did O=C(NCCc1ccccc1)C1CCCN(c2cnccn2)C1 (stereo unspecified) do in these assays?
RGS4 block: inactive; MrgX1 allo act: inactive; MrgX1 ag: inactive; RGS4 act: inactive; MrgX1 antagonist: inactive

How did Cc1ccccc1NC(=O)C1C2CCCCC21 (stereo unspecified) do in these assays?
RGS4 block: inactive; MrgX1 allo act: inactive; MrgX1 ag: inactive; RGS4 act: inactive; MrgX1 antagonist: inactive

How did CCc1cccc(NC(=O)CCC(=O)N2CCSc3ccccc32)c1 do in these assays?
RGS4 block: inactive; MrgX1 allo act: inactive; MrgX1 ag: inactive; RGS4 act: inactive; MrgX1 antagonist: inactive

How did Cc1ccc(C)c(NC(=S)NCc2ccc3c(c2)OCO3)c1 do in these assays?
RGS4 block: inactive; MrgX1 allo act: inactive; MrgX1 ag: inactive; RGS4 act: -7.2*; MrgX1 antagonist: inactive

Results for Cc1ccc(NC(=S)NC(NC(=O)c2ccccc2C)C(Cl)(Cl)Cl)c(C)c1 (stereo unspecified) ?
RGS4 block: inactive; MrgX1 allo act: inactive; MrgX1 ag: inactive; RGS4 act: -8.5*; MrgX1 antagonist: inactive; RGS4 act valid: 0; M3R Ca counter: 0

What do the screens show for `CCN(CC#CCC(O)(c1ccccc1)c1ccccc1)C(C)C`?
RGS4 block: inactive; MrgX1 allo act: inactive; MrgX1 ag: inactive; RGS4 act: -8.3*; MrgX1 antagonist: inactive; RGS4 act valid: 79*; M3R Ca counter: 30*

Results for CCOc1ccc2nc(SCC(=O)Nc3cc4c(cc3C(C)=O)OCO4)[nH]c2c1 ?
RGS4 block: inactive; MrgX1 allo act: inactive; MrgX1 ag: inactive; RGS4 act: inactive; MrgX1 antagonist: inactive

Results for CCSc1nc2sc3c(c2c(=O)n1-c1ccccc1)CCN(C(C)C)C3 ?
RGS4 block: inactive; MrgX1 allo act: inactive; MrgX1 ag: inactive; RGS4 act: -7.9*; MrgX1 antagonist: inactive; RGS4 act valid: 64*; M3R Ca counter: 0
